Variants at the floor of the assay were thinned out.
B1: tRNA (parent)
chain: GUUCCGUUGGCGUAAUGGUAACGCGUCUCCCUCCUAAGGAGAAGACUGCGGGUUCGAGUCCCGUACGGAACG

Variants of: B1
Assay: yeast fitness relative to wild type (ratio to wild type); higher = fitter; tRNA-Arg(CCU), competitive growth, 37 C, YPD
Method in brief: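 Gene amplicons from the start population and from each of six end populations were read by 100-nucleotide paired-end sequencing. Those end populations came from pooled Saccharomyces cerevisiae strains carrying tRNA-Arg(CCU) gene variants at the native locus, competed in YPD at 37°C for 24 hours. Fitness relative to wild type was worked out from changes in genotype frequencies. Genotypes needed ≥ 100 starting reads, and estimates < 0.5 were set to 0.5.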

Row | Variant | yeast fitness
1 | C31U G68A | 0.883
2 | C31U G68C | 0.68
3 | C31G A57U A69C A70G | ≤ 0.5
4 | C31U U53A U59A | ≤ 0.5
5 | C31G C33U C61U | ≤ 0.5
6 | C31G C33U A37C C61U A65U | ≤ 0.5
7 | U32C A42U | 0.974
8 | C31A G51A G58C | 0.561
9 | C31U C34U G38A C46U | 0.524
10 | C31G U53C U54G | ≤ 0.5
11 | C31A U53A A65U | ≤ 0.5
12 | U32A A45U A69C | 0.706
13 | C31G G63A | 0.848
14 | C31G U32G A37U A65U | ≤ 0.5
15 | U32C A36U G38A G50A | 0.584
16 | C31G G38A C61A G63A A65G | ≤ 0.5
17 | U32A G52C | ≤ 0.5
18 | U32A U54A | ≤ 0.5
19 | C31U C34G C49U G52A A69U | ≤ 0.5
20 | C31G G50C G58C | 0.571
21 | C31U A37G G68C | ≤ 0.5
22 | C31G U54A | 0.655
23 | C31G G48C | 0.811
24 | C31U G41C C61U | 0.574

Row | Variant | yeast fitness
25 | U32A C55U | 0.501
26 | C31U G56A | 1.04
27 | C31G G51A G68C | 0.545
28 | C31U U59C | 1.02
29 | C31U U35A G51C | ≤ 0.5
30 | C31G C55G A65C | ≤ 0.5
31 | C31U A37U A69U | 0.677
32 | U32A G39A G58A C61A C62G | ≤ 0.5
33 | C31A G51C C55G A57U | ≤ 0.5
34 | C31G C55A A57U U59C C60U | ≤ 0.5
35 | C31U A42G C62U A69C | 0.542
36 | C31U C46A A65U A69U | 0.58
37 | C31U G38C | 0.845
38 | C31A G67U | 0.755
39 | C31A G67C | 0.846
40 | C31G U54C C55G U64C | ≤ 0.5
41 | U32A A37C A42C C49A U53A | ≤ 0.5
42 | C31U U32C C33U | 0.667
43 | U32A A42U | 0.861
44 | U32C A37G C55A A65U G68C | 0.575
45 | U32C A43C A69G | ≤ 0.5
46 | U32A G39A G63A | ≤ 0.5
47 | U32A A40C G58C G63A | ≤ 0.5
48 | C31G A37U A42U A65C | ≤ 0.5

Row | Variant | yeast fitness
49 | C31G G51A | 0.749
50 | C31U A45C | 1.25
51 | C31U A45U | 1.12
52 | C31G G51A A57G G68C | ≤ 0.5
53 | C31U A43G | 1.06
54 | C31U A36C G41A | ≤ 0.5
55 | C31G A45U U47A | 0.521
56 | C31G C33G A57U A65U | ≤ 0.5
57 | C31U A40C C55G G68A A69U | 0.581
58 | C31U G39C G52C | ≤ 0.5
59 | C31G G41A G63U | 0.609
60 | C31U A70U | 1.04
61 | C31G A37U | 0.728
62 | C31U U47C G63A | 0.687
63 | C31A U47C C61A | ≤ 0.5
64 | U32C A43G A65C | 0.913
65 | C31U G50A | 0.904
66 | C31U G67C | 0.902
67 | C31U C46A A70C | 0.771
68 | C31U C60U C61G | ≤ 0.5
69 | C31U A37U U54A | 0.514
70 | C31G A42G | 0.721
71 | C31G G41A G52C A65U G67C | ≤ 0.5
72 | C31G A57U A69G | 0.774

Row | Variant | yeast fitness
73 | C31U A36C | 0.842
74 | C31U A40C C49U G52A | ≤ 0.5
75 | C31U A42U C62A | 0.615
76 | C31G C66G | 0.587
77 | U32A A36C A70G | ≤ 0.5
78 | C31G A36U G48A A57C | ≤ 0.5
79 | C31A U47A | 0.673
80 | U32C A70U | 0.935
81 | U32C A70C | 0.991
82 | C31U A57C | 0.574
83 | C31U U47G | 0.526
84 | U32C A45G A57U | ≤ 0.5
85 | C31G G44A U47A G51C C66U | ≤ 0.5
86 | U32C A36G G63A | 0.628
87 | C31U G52C C60A | 0.632
88 | C31G C33G G67A | ≤ 0.5
89 | U32C C33U C62U A65G | 0.58
90 | C31G C34A C55U U59C | ≤ 0.5
91 | C31G G41A G52C C60U C62G C66G | 0.539
92 | C31U C33U C34G A40C A69C | ≤ 0.5
93 | U32A G52C C55U C61U C66U | ≤ 0.5
94 | C31U C34G C62U A70G | ≤ 0.5
95 | C31U C33U A37C | ≤ 0.5
96 | C31A U32C C46U | ≤ 0.5

Row | Variant | yeast fitness
97 | U32C A45U C46G A69C | ≤ 0.5
98 | U32A G38C U47A | ≤ 0.5
99 | C31U G56A G63C | ≤ 0.5
100 | C31G C33G A57C | ≤ 0.5
101 | C31U A42G G63C C66U | ≤ 0.5
102 | C31G C33U U53C U54G C55A | ≤ 0.5
103 | C31G A43C | 0.932
104 | C31G A43G | 0.982
105 | U32A C46U G63C | ≤ 0.5
106 | C31U U53G C61G A70U | ≤ 0.5
107 | U32A A43G U64G | ≤ 0.5
108 | C31G C49U U54G | ≤ 0.5
109 | C31U U47A G51U C62U | ≤ 0.5
110 | C31U C55A | 0.749
111 | C31G C61G C62G | 0.514
112 | C31G G44C | 0.931
113 | U32C A37C | 0.771
114 | U32C A37U | 0.729
115 | U32A C33U U47A | 0.54
116 | C31U C33U A42C | 0.562
117 | C31U G52C A65U | ≤ 0.5
118 | C31U G39C G58A | 0.552
119 | U32C A36G | 0.861
120 | U32C A37U G52A C66A | ≤ 0.5

Row | Variant | yeast fitness
121 | C31G A36U U53C C61A G68A | ≤ 0.5
122 | U32A C34G C55G G68A A70C | ≤ 0.5
123 | C31G A65G | 0.867
124 | C31G A65C | 0.691
125 | C31G A37G G38C A43G G58C | ≤ 0.5
126 | C31A U32C U53C C60G | ≤ 0.5
127 | C31U G41A A69U | 0.808
128 | C31G U59A | 0.779
129 | U32A A37C C66U | ≤ 0.5
130 | C31U G48A C61A | 0.532
131 | C31U C66A | 0.774
132 | U32C A40G C49G | 0.514
133 | U32A C34U | 0.531
134 | U32A C34A | 0.648
135 | C31G U47G | 0.667
136 | C31G U47C | 0.952
137 | C31G G48A C55A C62A | ≤ 0.5
138 | C31G U32A C60G | ≤ 0.5
139 | C31U A37U A70U | 0.558
140 | U32C A43C G52A C55U C60A | ≤ 0.5
141 | C31U G41C | 0.796
142 | C31U A36C U53C | 0.569
143 | C31A U59G | 0.771
144 | C31A U35A A36U U47C C66U | ≤ 0.5

Row | Variant | yeast fitness
145 | C31G G44C G67C | ≤ 0.5
146 | C31U C34G G67A | 0.539
147 | C31G A40G C49U G50C A70C | ≤ 0.5
148 | C31G C61U | 0.834
149 | C31U C62G G68C | 0.507
150 | U32A A69C | 0.882
151 | U32A A69U | 0.958
152 | C31G C46U | 0.998
153 | C31G A45G U47A | 0.893
154 | C31U C49A | 0.783
155 | C31U C49G | 0.914
156 | U32A G58C | 0.651
157 | C31A U35A C55G G58C | ≤ 0.5
158 | C31U G38C G51C C55U | ≤ 0.5
159 | U32A C33U G52A | 0.597
160 | C31U A40G G48A A70U | 0.533
161 | U32C A40U | 1.01
162 | U32C A40C | 0.986
163 | C31G G41A A43C G51C | 0.562
164 | U32A G41C A65U | ≤ 0.5
165 | C31A U54C U64A | ≤ 0.5
166 | C31U G39A A45C | 0.677
167 | C31A G56A A65G C66A G68C | 0.562

— the RNAGym collection of RNA variant scans (doi:10.1126/science.aae0568)
